From ChEMBL document CHEMBL4041462, “Rice Bran Protein as a Potent Source of Antimelanogenic Peptides with Tyrosinase Inhibitory Activity” (J Nat Prod, 2016) come the findings set out here.

The target of data set [1] is T1, Tyrosinase (Mus musculus) (UniProt P11344).
T1 sequence (whole entry): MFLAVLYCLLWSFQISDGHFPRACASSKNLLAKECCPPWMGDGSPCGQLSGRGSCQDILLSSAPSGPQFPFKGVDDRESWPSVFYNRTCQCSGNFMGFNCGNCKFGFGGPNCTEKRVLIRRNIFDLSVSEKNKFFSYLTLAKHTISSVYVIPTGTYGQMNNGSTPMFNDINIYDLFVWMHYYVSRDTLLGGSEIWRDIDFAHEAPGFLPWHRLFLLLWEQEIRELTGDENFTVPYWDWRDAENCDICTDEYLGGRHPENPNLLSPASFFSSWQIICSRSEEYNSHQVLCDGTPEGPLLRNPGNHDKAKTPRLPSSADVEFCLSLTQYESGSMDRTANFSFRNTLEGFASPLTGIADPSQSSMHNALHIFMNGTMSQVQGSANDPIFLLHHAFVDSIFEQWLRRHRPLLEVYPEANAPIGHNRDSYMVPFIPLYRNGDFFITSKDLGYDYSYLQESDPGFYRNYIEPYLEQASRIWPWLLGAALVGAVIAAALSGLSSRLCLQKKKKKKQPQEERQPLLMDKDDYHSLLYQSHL
Description: Inhibition of tyrosinase in mouse B16 cells assessed as reduction in melanin production at 500 uM after 3 days relative to control. It counts as cell-based. In a few lines:
(§1)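 Melanin content: B16 mouse melanoma cells were seeded at 1.5 × 10^4 cells/well and incubated 24 h. They were then exposed for 3 days to 125, 250 or 500 μM peptide in 5% FBS medium. Cells were harvested with 0.25% trypsin/1 mM EDTA, washed in PBS and lysed in 1 M NaOH, 1 h at 60 °C. Absorbance was read at 420 nm. Matched DMSO without peptide served as background.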

Data set [2] addresses T2, Mushroom tyrosinase (Agaricus bisporus) (UniProt O42713+Q00024+C7FF04+C7FF05). The data set is described as follows: Inhibition of mushroom tyrosinase monophenolase activity at 100 to 500 uM using L-tyrosine as substrate. The method in brief: (§2)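 Monophenolase: 2.0 mM L-tyrosine (stock, 100 μL) in 0.1 M phosphate buffer pH 6.5 with peptide or water was preincubated 10 min at 30 °C. Mushroom tyrosinase (1320 units/mL stock) was added and absorbance at 475 nm monitored at 30 °C. Lag time was taken by extrapolating the linear dopachrome rise to the x-axis. Residual activity = (1/lag with inhibitor)/(1/lag with water) × 100. IC50 was read manually from curves. Triplicate.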

The target in data set [3] is T2, Mushroom tyrosinase (Agaricus bisporus). The data set is described as follows: Inhibition of mushroom tyrosinase diphenolase activity at 100 to 500 uM using L-DOPA as substrate. In a few lines:
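Diphenolase: 2.0 mM L-dopa (stock, 100 μL) was mixed with 0.1 M phosphate buffer pH 6.5 and peptide or water, then preincubated 10 min at 30 °C. Mushroom tyrosinase (1320 units/mL stock) was added and dopachrome followed at 475 nm, 30 °C. Residual activity = rate (ΔA475/min) with inhibitor ÷ rate with water × 100. IC50 was estimated manually from inhibition curves. Performed three times.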

The next data set relates to B16. Description: Cytotoxicity against mouse B16 cells assessed as reduction in cell viability at 125 to 500 uM after 3 days by WST1/MTT assay. It counts as cell-based. Conditions: b16, 72 h. In a few lines:
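B16 mouse melanoma cells were grown in Eagle's MEM with Earle's salts, 5% or 10% FBS and 1% penicillin–streptomycin, 37 °C, 5% CO2. They were seeded at 1.0 × 10^3 cells/well and left 24 h. Medium was then replaced with 5% FBS medium containing peptide at 125, 250 or 500 μM. After 3 days, viability was read by WST-1. Matched DMSO without peptide served as background. Three independent experiments; mean ± SD.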

Data set [4] deals with T1, Tyrosinase (Mus musculus). The data set is described as follows: Inhibition of tyrosinase in mouse B16 cells assessed as reduction in melanin production at 125 to 500 uM after 3 days. It counts as cell-based. The method in brief:
as §1

A further data set concerns the target Mushroom tyrosinase (Agaricus bisporus, UniProt O42713+Q00024+C7FF04+C7FF05). Description: Inhibition of mushroom tyrosinase monophenolase activity using L-tyrosine as substrate. The method in brief:
as §2

The source made the active and inactive calls. The calls are words filed in the database; no cut-off is given here. A value given as a limit tells only on which side of the number the result lay.

As for `OC[C@H]1O[C@@H](Oc2ccc(O)cc2)[C@H](O)[C@@H](O)[C@@H]1O`, the inhibition – broadly, the drop in the measured response relative to a control, in per cent – in data set [1] was “Active”.
Take H-DTVHGQW-OH: the inhibition result in data set [2] and in data set [3] was “inactive” each time.
H-HGGEGGRPY-OH: in data set [2], the inhibition entry was “Active”. Moreover, the inhibition entry in data set [3] and in data set [4] was “inactive” throughout. The Activity entry with B16 was “Non-Toxic”.
For the compound H-HPTSEVY-OH, the inhibition entry in data set [2] was “Active”. The inhibition result in data set [3] and in data set [4] was “inactive” in each case. Further, in the data set on B16, the Activity result was “Non-Toxic”.
On to H-LQPSHY-OH, for which the inhibition entry in data set [3] was “inactive”. Besides, the Activity entry with B16 is “Non-Toxic”. In addition, at Mushroom tyrosinase, the IC50 – broadly, the concentration that gives 50% inhibition – was determined as 156 µM. In addition, in data set [1], the inhibition is more than 50%.
With H-WEAGQDQR-OH, the inhibition result in data set [2] and in data set [3] was “inactive” each time.
On to H-WEEEPEDER-OH, for which the inhibition result in data set [2] and in data set [3] was “inactive” each time.
